# High-throughput results as filed in PubChem.
# NPY-Y1 PAM-ag: potentiates or activates human NPY-Y1 receptor; actives 0.37% (n = 220,000); P25929; activation, % at 3.6 µM; NPY-Y1 expressing cells, potentiator/agonist activation; in the data active = activation above about 33%, passing the limit was not always enough;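 also: cells stimulated with NPY at EC10 then isoproterenol at EC100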
# Target sequence (P25929 whole entry, looked up): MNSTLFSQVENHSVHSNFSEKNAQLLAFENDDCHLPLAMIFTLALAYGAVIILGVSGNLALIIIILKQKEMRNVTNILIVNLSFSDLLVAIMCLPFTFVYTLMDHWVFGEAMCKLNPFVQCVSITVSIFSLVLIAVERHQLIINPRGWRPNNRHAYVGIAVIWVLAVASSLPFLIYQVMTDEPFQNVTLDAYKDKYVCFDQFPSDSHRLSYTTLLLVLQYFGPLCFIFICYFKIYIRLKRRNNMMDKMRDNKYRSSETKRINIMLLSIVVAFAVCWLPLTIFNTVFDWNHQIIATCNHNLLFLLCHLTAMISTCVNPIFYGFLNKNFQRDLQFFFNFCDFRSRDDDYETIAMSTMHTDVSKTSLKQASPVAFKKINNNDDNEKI
# NPY-Y2 antag: blocks the human neuropeptide Y Y2 receptor. P49146. AID 793. inhibition, % at 2.7 µM. NPY-Y2 expressing cells, antagonist mode. actives 0.99% (n = 140,000); in the data active = inhibition above about 17%
# NPY2 pot ag: human NPY-Y2 potentiation or agonism, primary screen. P49146. actives 0.45% (n = 220,000). cells expressing NPY-Y2, potentiator/agonist read-out. activation, % at 3.6 µM. AID 1359; in the data active = activation above about 27%;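 also: cells stimulated with NPY near EC25 plus isoproterenol at EC100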
# b-catenin transl: modulators of beta-catenin nuclear translocation; HeLa beta-catenin nuclear translocation, immunofluorescence imaging; nuclear translocation activity, % at 5 µM; actives 0.3% (n = 190,000);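 active = nuclear translocation activity above 50% at 5 µM, with a well cell count of 50 or more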;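 also: per-cell ratio of nuclear to cytoplasmic median beta-catenin stain intensity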
#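 Test system: human HeLa cells, native beta-catenin. Compound dosing: 5 µM primary single dose, 0.1% DMSO, 0.02–20 µM confirmation series. Incubation: compound exposure 24 h at 37°C. Detection: beta-catenin immunostaining with DAPI counterstain, 20x imaging, 6 fields/well. Read-out basis: Nuclear/cytoplasmic beta-catenin signal ratio, % activation.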
# MT stabilizer: microtubule stabilizers in HeLa cells; % tubulin-high responders, % at 10 µM; actives 0.83% (n = 200,000); HeLa tubulin immunostaining HCS, 24 h; share of cells brighter than vehicle mean+2SD;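 active = plate Z-score above 3 for both tubulin-high and condensed-nucleus cell shares, with cell loss under 80%, at 10 µM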;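 also: anti alpha tubulin signal scored within the nucleus-defined area of each cell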
# NPY Y1 blocker: blocks the human neuropeptide Y Y1 receptor; P25929; HEK293-CNG Y1 cells, membrane potential fluorescence; NPY at EC95, then isoproterenol; inhibition, % at 3.6 µM; actives 1% (n = 200,000);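 active = inhibition above the campaign mean inhibition of all tested compounds plus 3 SD, cut at about 20% in these data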
#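 Assay system: HEK293 cells with Y1 receptor plus CNG channel | Probe or stimulus: NPY (25 nM), isoproterenol (1 µM), Ro 20-1724 (25 µM) | Timing: Compound incubation 1 h at room temperature, readout 45 min post-stimulation | Measured by: Membrane-potential fluorescent dye readout | Benchmarks: High control isoproterenol alone, low control NPY with isoproterenol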
# Numbers stand for hits; 0 = inactive; - = not tested or not shown. Sampled rows, rich in hits. Any-hit rate of the full collection: about 2.6%.
SMILES,NPY-Y1 PAM-ag,NPY-Y2 antag,NPY2 pot ag,b-catenin transl,MT stabilizer,NPY Y1 blocker
COc1cc(C(C(=O)NC2CCCCC2)N(C(=O)Cc2c[nH]c3ccccc23)c2ccccc2C)cc(OC)c1OC (centres undefined),0,0,0,0,0,0
CCOC(=O)Nc1ccc(Cc2ccncc2)cc1,0,-,0,0,0,0
CCCCCCCOC(=O)C[N+](C)(C)CCOC1CC2CCC1(C)C2(C)C (centres undefined),0,0,0,0,0,0
O=C(NC(=S)Nc1ccc(CN2CCCCC2)cc1)c1ccco1,0,-,0,0,0,0
CCCCn1c(CN2CCN(c3cccc(Cl)c3)CC2)nc2c1c(=O)[nH]c(=O)n2C,0,0,0,0,34.8,0
Cc1cc(C)n2nc(C(=O)Nc3cccc(S(=O)(=O)N(C)c4ccccc4)c3)nc2n1,0,-,0,0,-,-
Cc1ccccc1S(=O)(=O)NC1=NCCCCC1,0,0,0,0,14,0
Nc1c(C(O)(C(F)(F)F)C(F)(F)F)cc(C(O)(C(F)(F)F)C(F)(F)F)c2ccccc12,48,0,77,-,0,0
CCn1ncc(C2=NOC(C(=O)NCc3ccc(Cl)cc3)C2)c1C (centres undefined),0,0,0,278,0,0
COC(=O)C(=O)Nc1nnc(COc2ccccc2)s1,0,0,0,0,0,0
O=C(O)COc1ccc2c(-c3ccccc3)cc(=O)oc2c1,0,0,0,0,0,20
O=C(CN1CCN(Cc2ccccc2)CC1)N1CCCc2c1c(=O)oc1ccc(O)cc21,0,0,0,0,34.6,0
COC(=O)c1cn(-c2ccccc2)nc1-c1ccc(OC)cc1,0,-,0,0,0,0
CCC(=O)N1CCN(c2ccccc2NC(=O)Cc2ccccc2)CC1,0,0,0,-,0,24.0
COc1cc(C2Nc3ccc4ncccc4c3C3=C2C(=O)CCC3)ccc1O (centres undefined),0,0,0,0,27,0
COc1ccc(S(=O)(=O)N2c3ccccc3OCC2C(C)(C)C)cc1 (centres undefined),0,-,0,0,13.7,0
O=C(COC(=O)C1CCN(C(=O)c2ccc(Cl)cc2)CC1)NC1CCS(=O)(=O)C1 (centres undefined),0,-,0,0,0,0
COc1ccc2nc(C)cc(SCC(=O)N/N=C/c3cccc4ccccc34)c2c1,0,0,0,77,0,0
O=C(OC1C2CCC1C1CN(CCc3ccccc3)CC12)c1ccccc1 (centres undefined),0,42,0,-,0,44
COc1ccc(-c2nnc(SCc3ncc(-c4ccccc4)o3)o2)cc1,0,21,0,0,0,21
CCOc1cccc(C(=O)Nc2ccccc2N2CCN(C(=O)C(C)C)CC2)c1,0,21.1,0,0,0,21.1
O=C(c1ccc(F)cc1)c1ccc(N2CCCC2)cc1,0,0,0,0,0,21
CN=C1c2cc3cc(OC)ccc3n2CCN1Cc1ccccc1,0,0,0,-,39.6,0
CCN(C)c1ccc(/C=N\n2nnnc2N)cc1,0,0,0,-,24.7,0
O=C(CCn1cnc(-c2ccccc2)c1-c1ccccc1)N/N=C/c1ccc(O)cc1,0,0,0,0,23,0
SMILES,NPY-Y1 PAM-ag,NPY-Y2 antag,NPY2 pot ag,b-catenin transl,MT stabilizer,NPY Y1 blocker
O=C(C(Cc1ccccc1)n1cccc1)N1CCN(c2ncccn2)CC1 (centres undefined),0,0,0,-,0,0
Cc1onc(-c2c(Cl)cccc2Cl)c1COC(=O)c1ccc(Cl)cc1,0,-,0,0,-,-
CCOc1cccc(C2NC(=S)NC(C)=C2C(=O)Nc2ccccc2)c1 (centres undefined),0,0,0,0,14,0
CCC(=O)Nc1c2c(nn1-c1ccc(F)cc1)CS(=O)C2 (centres undefined),0,0,0,-,0,0
COc1ccc(CNC(=O)C2CC(c3ccc(F)cc3)=NO2)cc1 (centres undefined),0,0,0,0,0,0
O=C1c2ccccc2C(=O)c2c(NCCCN(CCO)CCO)cccc21,52.6,-,38.9,0,0,0
CN(C)c1ccnc(NCc2ccccc2)c1C#N,0,0,0,0,0,0
Cc1ccccc1-c1nsc(SCC(=O)c2ccc(Cl)cc2)n1,0,0,0,0,0,0
O=C(CCn1cccc1)NCCc1ccc(Cl)cc1,0,0,0,0,0,0
C[C@@H]1C=C[C@](Cc2ccccc2)(C(=O)NCCc2c[nH]c3ccccc23)N1C(=O)c1ccccc1,0,19,0,-,0,35
CCCOC1CCCN(C(=O)CCc2nnc(CCCCc3ccccc3)o2)C1 (centres undefined),0,-,0,0,0,0
Cc1ccc(-c2cc(C(=O)N/N=C/c3c(C)nn(-c4ccccc4)c3C)n[nH]2)s1,0,0,0,122,0,0
COc1ccc(CNC(=O)CNS(=O)(=O)c2ccc(Cl)cc2)cc1,0,0,0,0,0,0
CCOC(=O)c1ccccc1NC(=O)CN(c1ccc(OCC)cc1)S(C)(=O)=O,0,-,0,69,0,0
COc1ccc(S(=O)(=O)N2c3ccccc3OCC2c2ccccc2)cc1 (centres undefined),0,0,0,0,23.3,0
Cn1cnnc1SCc1ccccc1Br,107.6,0,80.3,-,0,0
O=C(Nc1ccc(Cl)cc1)Nc1ccc2c(c1)N1CCN=C1S2,35,0,0,0,0,0
O=C(O)[C@H](Cc1ccccc1)NC(=O)N1CCN(c2cccc(C(F)(F)F)c2)CC1,0,-,0,0,-,-
CCN(CC)c1ccc(NC(=O)c2ccc3c(c2)c(C)c(C)n3C)cc1,0,-,0,-,14.0,0
CCCOc1ccc([N+](=O)[O-])c(N)c1,0,0,0,0,0,0
CCOC(=O)c1nn(-c2cccc(C)c2)c2nc(-c3ccccc3)c(C#N)c(=O)n12,0,0,0,0,0,0
CN1CCN(c2ccccc2NC(=O)c2ccc(N3CCCC3)c([N+](=O)[O-])c2)CC1,0,-,0,0,0,0
Cc1ccccc1OCCn1cnc2cc([N+](=O)[O-])ccc2c1=O,0,-,0,0,0,0
CCCCN(CCCC)CC(O)COc1ccccc1Br (centres undefined),0,25.9,0,0,0,39.6
O=C(COC(=O)CCC(=O)c1ccc(Cl)cc1)NCCc1ccccc1,0,-,0,0,0,0
